In ChEMBL document CHEMBL4387709, “Discovery of Quinoline Analogues as Potent Antivirals against Enterovirus D68 (EV-D68)” (J Med Chem, 2019):
Calls of active or inactive are those of the source. The calls are words filed in the database; no cut-off is given here.

What was measured:
Influenza B virus = assay: Antiviral activity against Influenza B virus (B/Brisbane/60/2008) at 10 uM after 2 days by plaque assay; type: functional, organism-based
enterovirus D68 [1] = assay: Antiviral activity against Enterovirus D68 US/KY/14-18953 infected in human A172 cells assessed as inhibition of virus-induced cytopathic effect incubated for 5 mins under shaking condition and measured after 3 days by neutral red dye-based photometric method; type: functional, organism-based; conditions: Enterovirus D, US/KY/14-18953, A 172
Procedure, shortened: (§1)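 A172 cells (DMEM, 10% FBS) grown ~90% confluent, infected with EV-D68 at ~MOI 0.3 in DMEM/2% FBS/30 mM MgCl2 and kept at 33 °C. P/S and compounds added 1 h later. Brief orbital shaking, then 3-day incubation. Neutral red staining with 540 nm absorbance. EC50 from best-fit dose-response curves in triplicate.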

RD [2] = assay: Inhibition of 2C protein in Enterovirus D68 US/KY/14-18953 infected in human RD cells assessed as reduction of VP1 expression at 1 uM measured at 9 hrs post infection by DAPI-staining based microscopy; type: cell-based
Procedure, shortened: (§2)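 Fixed at 9 hpi (4% formaldehyde), 0.2% Triton X-100 permeabilized, blocked with 10% bovine serum. Stained with rabbit anti-VP1 plus Alexa-488 secondary, nuclei with 300 nM DAPI. Confocal microscopy.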

enterovirus D68 [3] = assay: Antiviral activity against Enterovirus D68 US/MO/14-18947 infected in human RD cells assessed as inhibition of virus-induced cytopathic effect incubated for 5 mins under shaking condition and measured after 3 days by neutral red dye-based photometric method; type: functional, organism-based; conditions: Enterovirus D, US/MO/14-18947, RD
Procedure, shortened: (§3)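 RD cells seeded one day ahead to ~90% confluence, PBS (Mg/Ca) wash, infected at ~MOI 0.01 with EV-D68 in DMEM/2% FBS/30 mM MgCl2 at 33 °C, 5% CO2. Compounds and 1% P/S added after 1 h. Plates shaken ~5 min, held 3 days, viable cells stained with neutral red (66 µg/ml), A540 read. EC50 from dose-response fits, triplicates.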

enterovirus D68 [4] = assay: Antiviral activity against Enterovirus D68 US/IL/14-18956 infected in human RD cells assessed as inhibition of virus-induced cytopathic effect incubated for 5 mins under shaking condition and measured after 3 days by neutral red dye-based photometric method; type: functional, organism-based; conditions: Enterovirus D, US/IL/14-18956, RD; procedure, shortened: as §3
enterovirus D68 [5] = assay: Antiviral activity against Enterovirus D68 US/MO/14-18947 infected in human SH-SY5Y cells assessed as inhibition of virus-induced cytopathic effect incubated for 5 mins under shaking condition and measured after 3 days by neutral red dye-based photometric method; type: functional, organism-based; conditions: Enterovirus D, US/MO/14-18947, SH-SY5Y
Procedure, shortened: (§4)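 Virus at ~MOI 1 applied to SH-SY5Y cells (50% DMEM/50% F-12, 10% FBS) at ~90% confluence in DMEM/2% FBS/30 mM MgCl2 at 33 °C. Compounds added after 1 h with 1% P/S, shaken ~5 min, incubated 3 days. Viability read by neutral red uptake (A540). EC50 fitted from dose-response, triplicate.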

RD [6] = assay: Inhibition of 2C protein in Enterovirus D68 US/KY/14-18953 infected in human RD cells assessed as reduction of VP1 expression at 1 uM measured at 9 hrs post infection by Western blot analysis; type: cell-based
Procedure, shortened: (§5)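 Equal protein separated and blotted to PVDF. Probed with rabbit anti-VP1 and mouse anti-GAPDH (1:3,000), HRP secondary, chemiluminescent detection. Mean of two independent experiments ± SD.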

enterovirus D68 [7] = assay: Antiviral activity against Enterovirus D68 US/KY/14-18953 infected in human RD cells assessed as inhibition of virus-induced cytopathic effect incubated for 5 mins under shaking condition and measured after 3 days by neutral red dye-based photometric method; type: functional, organism-based; conditions: Enterovirus D, US/KY/14-18953, RD; procedure, shortened: as §3
RD [8] = assay: Inhibition of 2C protein in Enterovirus D68 US/KY/14-18953 infected in human RD cells assessed as reduction of viral RNA synthesis at 1 uM measured at 9 hrs post infection by reagent-based RT-qPCR method relative to control; type: cell-based
Procedure, shortened: (§6)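 DNase-treated. 1.2 µg reverse-transcribed with oligo(dT)18. qPCR run 95 °C 10 min, then 40 cycles of 95 °C 15 s/60 °C 60 s, with melt curve. Compared with DMSO control, one-way ANOVA, mean of two experiments ± SD.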

A 172 = assay: Cytotoxicity against human A172 cells after 3 days by neutral red dye-based photometric method; type: cell-based; conditions: a 172, 72 h
Procedure, shortened: (§7)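 Uninfected cells run as in the CPE assay (33 °C, 3 days, same media) with compound. Viability by neutral red staining and 540 nm absorbance. CC50 from dose-response curves, triplicate experiments.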

[9] = Inhibition of sodium channel in rat dorsal root ganglia neurons assessed as reduction in veratridine-induced intracellular calcium influx at 2 to 50 uM after overnight incubation by Fura-2AM dye based fluorescence microscopy; type: cell-based
HeLa = assay: Cytotoxicity against human HeLa cells after 3 days by neutral red dye-based photometric method; type: cell-based; conditions: 72 h; procedure, shortened: as §7
A549 = assay: Cytotoxicity against human A549 cells after 3 days by neutral red dye-based photometric method; type: cell-based; conditions: a549, 72 h; procedure, shortened: as §7
enterovirus D68 [10] = assay: Antiviral activity against Enterovirus D68 US/KY/14-18953 infected in human SH-SY5Y cells assessed as inhibition of virus-induced cytopathic effect incubated for 5 mins under shaking condition and measured after 3 days by neutral red dye-based photometric method; type: functional, organism-based; conditions: Enterovirus D, US/KY/14-18953, SH-SY5Y; procedure, shortened: as §4
SH-SY5Y = assay: Cytotoxicity against human SH-SY5Y cells after 3 days by neutral red dye-based photometric method; type: cell-based; conditions: 72 h; procedure, shortened: as §7
enterovirus D68 [11] = assay: Antiviral activity against Enterovirus D68 […] infected in human RD cells assessed as inhibition of virus-induced cytopathic effect incubated for 5 mins under shaking condition and measured after 3 days by neutral red dye-based photometric method; type: functional, organism-based; conditions: Enterovirus D; procedure, shortened: as §3
enterovirus D68 [12] = assay: Antiviral activity against Enterovirus D68 US/MO/14-18947 infected in human A172 cells assessed as inhibition of virus-induced cytopathic effect incubated for 5 mins under shaking condition and measured after 3 days by neutral red dye-based photometric method; type: functional, organism-based; conditions: Enterovirus D, US/MO/14-18947, A 172; procedure, shortened: as §1
Influenza A virus = assay: Antiviral activity against Influenza A virus (A/California/07/2009(H1N1)) at 10 uM after 2 days by plaque assay; type: functional, organism-based
enterovirus D68 [13] = assay: Antiviral activity against Enterovirus D68 US/MO/14-18949 infected in human RD cells assessed as inhibition of virus-induced cytopathic effect incubated for 5 mins under shaking condition and measured after 3 days by neutral red dye-based photometric method; type: functional, organism-based; conditions: Enterovirus D, US/MO/14-18949, RD; procedure, shortened: as §3
[14] = Cytotoxicity against human RD cells after 3 days by neutral red dye-based photometric method; type: cell-based; conditions: RD cells
[15] = Selectivity index, ratio of CC50 for human RD cells to EC50 for Enterovirus D68 US/KY/14-18953 infected in human RD cells; type: toxicity, cell-based; conditions: read-out: Ratio CC50/EC50
RD [16] = assay: Inhibition of 2C protein in Enterovirus D68 US/KY/14-18953 infected in human RD cells assessed as reduction of VP1 expression at 3 uM measured at 9 hrs post infection by Western blot analysis; type: cell-based; procedure, shortened: as §5
[17] = Inhibition of sodium channel in rat dorsal root ganglia neurons assessed as reduction in veratridine-induced intracellular calcium influx at 20 to 50 uM after overnight incubation by Fura-2AM dye based fluorescence microscopy; type: cell-based
RD [18] = assay: Inhibition of 2C protein in Enterovirus D68 US/KY/14-18953 infected in human RD cells assessed as reduction of viral RNA level at 3 uM measured at 9 hrs post infection by RT-qPCR method relative to control; type: cell-based; procedure, shortened: as §6
RD [19] = assay: Inhibition of 2C protein in Enterovirus D68 US/KY/14-18953 infected in human RD cells assessed as reduction of VP1 expression at 3 uM measured at 9 hrs post infection by DAPI-staining based microscopy; type: cell-based; procedure, shortened: as §2

SMILES: CN(C)CCNC(=O)c1cc(-c2ccccc2)nc2ccccc12
- Activity (Influenza B virus): inactive
- EC50 (enterovirus D68 [1]): 400 nM
- inhibition (RD [2]): Active
- EC50 (enterovirus D68 [3]): 300 nM
- EC50 (enterovirus D68 [4]): 200 nM
- EC50 (enterovirus D68 [5]): 200 nM
- inhibition (RD [6]): Active
- EC50 (enterovirus D68 [7]): 400 nM
- inhibition (RD [8]): > 99%
- CC50 (A 172): 88400 nM
- inhibition (INH) [9]: Not Active
- CC50 (HeLa): 68700 nM
- CC50 (A549): 121000 nM
- EC50 (enterovirus D68 [10]): 400 nM
- CC50 (SH-SY5Y): > 300000 nM
- EC50 (enterovirus D68 [11]): 600 nM
- EC50 (enterovirus D68 [12]): 300 nM
- Activity (Influenza A virus): inactive
- EC50 (enterovirus D68 [13]): 600 nM

SMILES: CN(C)CCNC(=O)c1cc(-c2cccs2)nc2ccccc12
- Activity (Influenza B virus): inactive
- EC50 (enterovirus D68 [1]): 20 nM
- inhibition (RD [2]): Active
- EC50 (enterovirus D68 [3]): 60 nM
- EC50 (enterovirus D68 [4]): 60 nM
- EC50 (enterovirus D68 [5]): 10 nM
- inhibition (RD [6]): Active
- EC50 (enterovirus D68 [7]): 40 nM
- inhibition (RD [8]): > 99%
- CC50 (A 172): 73800 nM
- CC50 (HeLa): 51200 nM
- CC50 (A549): 98800 nM
- EC50 (enterovirus D68 [10]): 100 nM
- CC50 (SH-SY5Y): 136000 nM
- EC50 (enterovirus D68 [11]): 50 nM
- EC50 (enterovirus D68 [12]): 100 nM
- Activity (Influenza A virus): inactive
- EC50 (enterovirus D68 [13]): 50 nM

SMILES: N=C(N)N [GUANIDINE]
- EC50 (enterovirus D68 [7]): 219000 nM
- CC50 at 72 h [14]: > 300000 nM
- selectivity ratio [15]: > 1.4

SMILES: CCCCOc1cc(C(=O)NCCN(CC)CC)c2ccccc2n1 [DIBUCAINE]
- Activity (Influenza B virus): inactive
- EC50 (enterovirus D68 [1]): 3700 nM
- inhibition (RD [16]): Active
- EC50 (enterovirus D68 [3]): 3500 nM
- EC50 (enterovirus D68 [5]): 1900 nM
- inhibition (INH) [17]: Active
- inhibition (RD [6]): inactive
- inhibition (RD [18]): 80%
- EC50 (enterovirus D68 [7]): 5300 nM
- CC50 (A 172): > 30000 nM
- CC50 (HeLa): 36000 nM
- CC50 (A549): 37500 nM
- inhibition (RD [19]): Active
- EC50 (enterovirus D68 [10]): 1700 nM
- CC50 (SH-SY5Y): > 30000 nM
- EC50 (enterovirus D68 [11]): 2000 nM
- EC50 (enterovirus D68 [12]): 1900 nM
- Activity (Influenza A virus): inactive
- EC50 (enterovirus D68 [13]): 2900 nM
